Experimental data reported in ChEMBL document CHEMBL2010770, “Dimeric 3,5-bis(benzylidene)-4-piperidones: a novel cluster of tumour-selective cytotoxins possessing multidrug-resistant properties” (Eur J Med Chem, 2012).
Activity calls are given as the source filed them. The calls are words filed in the database; no cut-off is given here.

What was measured:
[1] = tested on: HCT-116; assay: Cytotoxicity against human HCT116 cells; type: functional, cell-based
Outline: (§1)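 Human colon cancer and leukaemia line panel. Compounds tested from 10^-4 to 10^-8 M, and IC50 values determined.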

[2] = tested on: HL-60; assay: Induction of apoptosis in human HL60 cells assessed as formation of internucleosomal DNA fragmentation at up to 0.8 uM after 6 hrs; type: functional, cell-based
[3] = tested on: K562; assay: Cytotoxicity against human K562 cells; type: functional, cell-based; outline: as §1
[4] = tested on: SW-620; assay: Cytotoxicity against human SW620 cells; type: functional, cell-based; outline: as §1
[5] = tested on: HSC-2; assay: Cytotoxicity against human HSC2 cells after 48 hrs; type: functional; settings: HSC-2, 48 h
Outline: (§2)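 Human HSC-2, HSC-3, HSC-4 squamous carcinoma and HL-60 promyelocytic leukaemia cells incubated with compound for 48 h. CC50, the concentration killing 50% of cells, read from a dose–response curve.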

[6] = tested on: HL-60; assay: Induction of apoptosis in human HL60 cells assessed as formation of internucleosomal DNA fragmentation at up to 0.8 uM after 24 hrs; type: functional, cell-based
[7] = tested on: HSC-2; assay: Induction of apoptosis in human HSC2 cells assessed as formation of internucleosomal DNA fragmentation at up to 0.8 uM after 6 hrs; type: functional, cell-based
[8] = Cytotoxicity against human HPLF cells after 48 hrs; type: cell-based
Outline: (§3)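 Cells were exposed to a dose range for 48 h, following a literature method. CC50 was read from the dose–response curve.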

[9] = tested on: HL-60; assay: Induction of apoptosis in human HL60 cells assessed as increase of caspase-3 activation using DEVD-pnitroanilide as substrate after 6 hrs; type: functional, cell-based
Outline: (§4)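 HSC-2 and HL-60 cells were exposed for up to 6 h and then lysed. Lysates were mixed with DEVD-p-nitroanilide and incubated at 37 °C for 2 h. Released p-nitroanilide was read at 405 nm.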

[10] = biological target: T1, ATP-dependent translocase ABCB1 (Homo sapiens, UniProt P08183); assay: Inhibition of human MDR1-mediated multidrug resistant in mouse L5178Y cells at 4 uM treated 10 mins before rhodamine 123 challenge measured after 20 mins relative to control; type: cell-based
Outline: (§5)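 Compounds in DMSO were added at room temperature to mdr1-transfected and parental L5178Y cells. After 10 min, rhodamine 123 was added, followed by 20 min at 37 °C. Cellular rhodamine fluorescence was measured and expressed as fluorescence activity ratio (FAR); FAR >1 indicates MDR reversal.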

[11] = tested on: HSC-2; assay: Selectivity index, ratio of CC50 for human normal cells to CC50 for human HSC2 cells; type: functional
[12] = tested on: HCT-116; assay: Cell cycle arrest in human HCT116 cells assessed as accumulation at G2/M phase at 1 uM after 48 hrs using propidium iodide staining by flow cytometry (reference value: 4.75%); type: functional
[13] = tested on: KM12; assay: Cytotoxicity against human KM12 cells; type: functional, cell-based; outline: as §1
[14] = tested on: HSC-4; assay: Cytotoxicity against human HSC4 cells after 48 hrs; type: functional; settings: HSC-4, 48 h; outline: as §2
[15] = tested on: HT-29; assay: Cytotoxicity against human HT-29 cells; type: functional, cell-based; outline: as §1
[16] = tested on: L1210; assay: Growth inhibition of mouse L1210 cells; type: functional, cell-based
[17] = tested on: HSC-4; assay: Selectivity index, ratio of CC50 for human normal cells to CC50 for human HSC4 cells; type: functional
[18] = biological target: T1, ATP-dependent translocase ABCB1; assay: Inhibition of human MDR1-mediated multidrug resistant in mouse L5178Y cells at 40 uM treated 10 mins before rhodamine 123 challenge measured after 20 mins relative to control; type: cell-based; outline: as §5
[19] = tested on: HCC 2998; assay: Cytotoxicity against human HCC2998 cells; type: functional, cell-based; outline: as §1
[20] = tested on: CCRF-CEM; assay: Growth inhibition of human CEM cells; type: functional, cell-based
[21] = tested on: HSC-2; assay: Induction of apoptosis in human HSC2 cells assessed as formation of internucleosomal DNA fragmentation at up to 0.8 uM after 24 hrs; type: functional, cell-based
[22] = tested on: HSC-3; assay: Selectivity index, ratio of CC50 for human normal cells to CC50 for human HSC3 cells; type: functional
[23] = tested on: HL-60; assay: Induction of apoptosis in human HL60 cells assessed as increase of PARP1 cleavage at 0.2 uM after 6 hrs by Western blot analysis; type: functional, cell-based
Outline: (§6)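 HSC-2 cells were treated at 0.4 µM and HL-60 cells at 0.2 µM. Cells were washed in ice-cold PBS and lysed in HEPES pH 7.4/Triton X-100 buffer with phosphatase and protease inhibitors. Lysates were run on 8% SDS-PAGE and transferred to PVDF. Blots were blocked in 5% milk and probed with anti-cleaved PARP1 and anti-β-actin, then HRP-conjugated secondary antibodies.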

[24] = tested on: HSC-3; assay: Cytotoxicity against human HSC3 cells after 48 hrs; type: functional; settings: HSC-3, 48 h; outline: as §2
[25] = tested on: HSC-2; assay: Induction of apoptosis in human HSC2 cells assessed as increase of caspase-3 activation using DEVD-pnitroanilide as substrate after 6 hrs; type: functional, cell-based; outline: as §4
[26] = tested on: HL-60(TB); assay: Cytotoxicity against human HL-60(TB) cells; type: functional, cell-based; outline: as §1
[27] = tested on: HCT-116; assay: Cell cycle arrest in human HCT116 cells assessed as accumulation at S phase at 1 uM after 48 hrs using propidium iodide staining by flow cytometry (reference value: 3.19%); type: functional
[28] = tested on: HCT-116; assay: Cell cycle arrest in human HCT116 cells assessed as accumulation at G0/G1 phase at 1 uM after 48 hrs using propidium iodide staining by flow cytometry (reference value: 92.07%); type: functional
[29] = Cytotoxicity against human HGF cells after 48 hrs; type: cell-based; outline: as §3
[30] = tested on: HCT-15; assay: Cytotoxicity against human HCT15 cells; type: functional, cell-based; outline: as §1
[31] = tested on: HL-60; assay: Selectivity index, ratio of CC50 for human normal cells to CC50 for human HL60 cells; type: functional
[32] = tested on: COLO 205; assay: Cytotoxicity against human COLO205 cells; type: functional, cell-based; outline: as §1
[33] = tested on: MOLT-4; assay: Growth inhibition of human Molt4/C8 cells; type: functional, cell-based
[34] = tested on: RPMI-8226; assay: Cytotoxicity against human RPMI8226 cells; type: functional, cell-based; outline: as §1
[35] = tested on: HL-60; assay: Cytotoxicity against human HL60 cells after 48 hrs; type: functional; settings: HL-60, 48 h; outline: as §2
[36] = tested on: HSC-2; assay: Induction of apoptosis in human HSC2 cells assessed as increase of PARP1 cleavage at 0.4 uM after 12 hrs by Western blot analysis; type: functional, cell-based; outline: as §6
[37] = tested on: HCT-116; assay: Cell cycle arrest in human HCT116 cells assessed as accumulation at G0/G1 phase at 16 uM after 48 hrs using propidium iodide staining by flow cytometry (reference value: 92.07%); type: functional
[38] = tested on: HCT-116; assay: Cell cycle arrest in human HCT116 cells assessed as accumulation at S phase at 16 uM after 48 hrs using propidium iodide staining by flow cytometry (reference value: 3.19%); type: functional
[39] = tested on: HCT-116; assay: Cell cycle arrest in human HCT116 cells assessed as accumulation at G2/M phase at 16 uM after 48 hrs using propidium iodide staining by flow cytometry (reference value: 4.75%); type: functional

T1 sequence (P08183 whole entry): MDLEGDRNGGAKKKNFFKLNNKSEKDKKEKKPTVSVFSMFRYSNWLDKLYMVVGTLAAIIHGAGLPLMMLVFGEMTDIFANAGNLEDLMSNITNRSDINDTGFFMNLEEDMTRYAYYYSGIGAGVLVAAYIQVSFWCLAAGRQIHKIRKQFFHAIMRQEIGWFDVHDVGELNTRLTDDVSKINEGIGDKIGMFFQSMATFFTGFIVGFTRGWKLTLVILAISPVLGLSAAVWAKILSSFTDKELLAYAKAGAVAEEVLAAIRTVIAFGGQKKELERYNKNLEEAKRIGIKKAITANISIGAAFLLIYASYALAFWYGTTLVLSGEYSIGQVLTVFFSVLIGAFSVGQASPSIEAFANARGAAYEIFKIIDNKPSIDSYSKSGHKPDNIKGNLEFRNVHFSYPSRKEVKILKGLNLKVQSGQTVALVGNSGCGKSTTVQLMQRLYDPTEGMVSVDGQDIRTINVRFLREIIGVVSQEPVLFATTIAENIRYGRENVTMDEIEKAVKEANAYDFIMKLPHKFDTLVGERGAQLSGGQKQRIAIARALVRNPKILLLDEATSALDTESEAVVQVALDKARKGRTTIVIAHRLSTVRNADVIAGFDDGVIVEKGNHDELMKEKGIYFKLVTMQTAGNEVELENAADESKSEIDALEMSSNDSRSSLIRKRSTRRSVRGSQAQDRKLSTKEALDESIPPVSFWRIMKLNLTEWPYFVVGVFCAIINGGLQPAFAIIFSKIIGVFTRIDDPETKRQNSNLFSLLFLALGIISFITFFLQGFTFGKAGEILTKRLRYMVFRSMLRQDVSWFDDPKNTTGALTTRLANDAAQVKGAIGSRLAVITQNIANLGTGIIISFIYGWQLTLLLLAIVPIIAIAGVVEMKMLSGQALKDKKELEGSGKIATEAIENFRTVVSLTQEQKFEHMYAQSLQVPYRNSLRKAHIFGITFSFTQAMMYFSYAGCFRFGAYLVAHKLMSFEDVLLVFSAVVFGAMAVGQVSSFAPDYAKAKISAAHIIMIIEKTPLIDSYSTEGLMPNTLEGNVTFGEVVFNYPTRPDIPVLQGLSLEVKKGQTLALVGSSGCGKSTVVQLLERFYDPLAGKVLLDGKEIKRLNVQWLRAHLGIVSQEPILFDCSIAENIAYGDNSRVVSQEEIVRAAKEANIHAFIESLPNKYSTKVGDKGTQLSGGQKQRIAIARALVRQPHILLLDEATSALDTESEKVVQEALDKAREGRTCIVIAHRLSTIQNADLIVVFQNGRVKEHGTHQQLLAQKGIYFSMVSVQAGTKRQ

Which results are given for O=C1/C(=C/c2ccccc2)CN(C(=O)CC(=O)N2C/C(=C\c3ccccc3)C(=O)/C(=C/c3ccccc3)C2)C/C1=C\c1ccccc1?
IC50 [1]: 0.03 µM; Activity [2]: Active; IC50 [3]: 0.05 µM; IC50 [4]: 0.05 µM; CC50 [5]: 0.05 µM; Activity [6]: Active; Activity [7]: inactive; CC50 at 48 h [8]: 1.3 µM; Activity [9]: Active; Ratio [10]: 35.3; Ratio [11]: 18.4; Activity [12]: 25.01%; IC50 [13]: 0.13 µM; CC50 [14]: 0.084 µM; IC50 [15]: 0.05 µM; growth inhibition (GI) [16]: Active; Ratio [17]: 11; Ratio [18]: 53.3; IC50 [19]: 0.17 µM; growth inhibition (GI) [20]: Active; Activity [21]: Active; Ratio [22]: 20; Activity [23]: Active; CC50 [24]: 0.046 µM; Activity [25]: Active; IC50 [26]: 0.29 µM; Activity [27]: 43.46%; Activity [28]: 31.54%; CC50 at 48 h [29]: 1.1 µM; IC50 [30]: 0.17 µM; Ratio [31]: 20; IC50 [32]: 0.16 µM; growth inhibition (GI) [33]: Active; IC50 [34]: 0.13 µM; CC50 [35]: 0.046 µM; Activity [36]: Active

For COc1cc(/C=C/C(=O)CC(=O)/C=C/c2ccc(O)c(OC)c2)ccc1O [CURCUMIN], which Activity [37] is on record?
Its Activity is 48.97%.

And the Activity [38]?
Its Activity is 5.62%.

What about the Activity [39] of the same compound?
Its Activity is 45.42%.
